Rows were chosen to be rich in hits. Some 1.8% of all compounds tested hit in one or more screens of this group.
Tb MetRS inh: blocks T. brucei methionyl-tRNA synthetase activity; inhibition, % at 11.9 µM; 360,000 tested, 0.4% active; purified T. brucei MetRS, ATP depletion, Kinase-Glo luminescence;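 active = inhibition above a per-plate cutoff of the control wells' mean inhibition plus 3 SD, cut at about 5.5% in these data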;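 also: 0% = DMSO wells median and 100% = median of wells with control inhibitor compound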
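Test system – parasite MetRS enzyme · Reagent – substrates ATP, L-methionine and bulk Escherichia coli tRNA · Doses – 11.9 µM compound single dose, 0.9% DMSO · Times – 15 min enzyme-compound preincubation, 2 h reaction, 10 min detection, 25 °C · Signal – Kinase-Glo luminescence, ATP depletion format · Controls – DMSO-only wells as low control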
hiPSC survival: enhancers of human iPSC single-cell survival; hiPSC single-cell survival, ATPlite luminescence; 100% = ROCK inhibitor wells, 0% = DMSO; survival enhancement, % at 20 µM; 360,000 tested, 0.044% active; AID 602274; in the data active = survival enhancement above about 18%;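 also: cells exposed to compounds for 16 hours before the ATP read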
MT1-MMP act inh: blocks activation of human MT1-MMP. P50281. HT1080 RFP-PRO-GFP cells, GFP/RFP ratio fluorescence, overnight; percent of plate control window, DMSO zero. GFP/RFP ratio change, % at 20 µM. 360,000 tested, 0.061% active;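 active = GFP/RFP ratio change of at least 30% with cell ATP level not reduced by more than half and red fluorescence within 50% of control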
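system = RFP-PRO-GFP reporter HT1080 cells | dosing = 20 µM single dose, 1% DMSO | timing = overnight cell settling, then overnight compound exposure, 37 °C, 5% CO2 | read-out basis = GFP/RFP fluorescence ratio | controls = DMSO and RFP-L50D-GFP cell wells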
SKN-1 inh: C. elegans SKN-1 inhibition. C. elegans VP596 Pgst-4::GFP/RFP ratio, acrylamide-induced, 24 h. inhibition, % at 21.8 µM. 360,000 tested, 0.49% active;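 active = interference check ratio from 0.5 to 1.5 plus GFP to RFP signal ratio inhibition reaching or exceeding a fixed threshold, cut at about 30% in these data, passing the limit was not always enough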
PREPL inhibitor: inhibitors of human prolyl oligopeptidase-like enzyme PREPL | 320,000 tested, 0.68% active | AID 2751 | recombinant PREPL, fluorescence polarization activity-based probe | inhibition, % at 5.96 µM | Q4J6C6; in the data active = inhibition above about 43%;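 also: 0% = enzyme with DMSO and 100% = wells lacking enzyme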
E coli Lon inh: E. coli protease La inhibition. P0A9M0. purified E. coli Lon protease, fluorescence polarization. inhibition, % at 7.94 µM. 360,000 tested, 0.42% active. AID 602123; in the data active = inhibition above about 13%, passing the limit was not always enough;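 also: 0% = enzyme with probe and DMSO and 100% = no enzyme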
MT1-MMP conf: blocks activation of human MT1-MMP in validation testing; AID 652235; 200 tested, 10% active; shares compounds with MT1-MMP act inh; inhibition, % at 20 µM; HT1080 RFP-PRO-GFP cells, GFP and RFP fluorescence ratio, overnight;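 active = inhibition of at least 50% in the primary cell screen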
An asterisk follows results filed as active; x = not tested or not shown.

SMILES	Tb MetRS inh	hiPSC survival	MT1-MMP act inh	SKN-1 inh	PREPL inhibitor	E coli Lon inh	MT1-MMP conf
Cc1ccc2nc(-c3ccccc3O)c(Nc3ccc4c(c3)OCCO4)n2c1	0	3	4	0	6	7	x
Cc1ccc(C2C=C(c3ccccc3)Nc3ncnn32)cc1 (centres undefined)	0	-3	-13	1	-15	9	x
CN(CC(=O)Nc1cc([N+](=O)[O-])ccc1Cl)Cc1ccc(Br)cc1	-1	0	36*	-2	11	4	6
COc1cc(CNC(C)c2ccccc2)cc(Br)c1OCc1ccccc1 (centres undefined)	-1	0	-4	10	-9	5	x
Cc1[nH]n(-c2ccccc2)c(=O)c1N=Nc1nccs1	0	0	32*	29	7	-7	27
Cc1ccccc1C1=C/C(=C(\SS/C(C(=O)c2ccc(OCC(=O)O)c(Cl)c2Cl)=C2\C=C(c3ccccc3C)SS2)C(=O)c2ccc(OCC(=O)O)c(Cl)c2Cl)SS1	0	2	34*	-2	x	-8	41
O=C(NCCCn1ccnc1)c1cccnc1	0	0	32*	-6	-2	-10	2
O=C(Cn1cnc2ccccc21)Nc1ccc(C(=O)O)cc1	0	0	5	7	-5	-3	x
Nc1nc(-c2ccccc2)nn1S(=O)(=O)c1ccccc1	-1	-2	3	-9	-7	10	x
CN(CCCC(=O)O)c1ccc(N=Nc2ccc([N+](=O)[O-])cc2)cc1	0	0	53*	2	19	3	49
O=C(CCN=C1NS(=O)(=O)c2ccccc21)OCc1ccccc1	-1	0	2	2	12	-9	x
O=C(COC(=O)c1cc(=O)[nH]c2ccccc12)c1cccs1	-1	-2	3	6	-4	3	x
CC1CCN(C(=O)c2ccc3c(c2NCCO)C(=O)c2ccccc2C3=O)CC1	-1	0	31*	11	22	12	28
COC(C/C=C/[C@H](O)[C@H](C)OCc1ccccc1)OC	0	0	4	9	2	-8	x
CCOc1cc(/C=C2\C(=O)N(c3nc(-c4ccc(Br)cc4)cs3)N=C2c2ccccc2)ccc1O	0	-3	63*	14	17	-13	7
CC1(C(=O)Nc2cnc3ccccc3c2)CCN1CCOc1ccccc1 (centres undefined)	1	-2	2	0	x	-10	x
COc1ccc(C)cc1N=Nc1ccc(O)c2ncccc12	-1	-3	31*	4	x	0	34
CCC12CC1(C(=O)OC)C(=O)N1CCc3c([nH]c4ccccc34)C12 (centres undefined)	0	-1	5	6	x	1	x
O=S(=O)(c1ccc(NC(=S)N2CCCCC2)cc1)N1CCCCC1	0	0	5	-1	x	-9	x

Bioassay records (PubChem)
